Values after ≈ are worked out from the molar mass of the structure shown.
Experiments:
Assay type in all cases: functional
[1] = system: Enterococcus faecalis; assay: Antibacterial activity against Enterococcus faecalis ATCC 51299 by CLSI method
Method in brief: (§1)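 CLSI susceptibility testing on Mueller-Hinton agar; clinical isolates came from patients with infections.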

[2] = system: Staphylococcus aureus; assay: Antibacterial activity against methicillin-resistant Staphylococcus aureus MB5393 by CLSI method
Method in brief: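 Broth microdilution: 90 μL diluted inoculum plus 8.4 μL medium (LB or BHI) and 1.6 μL compound dilution. Compounds tested as 2-fold serial dilutions from 160 to 0.31 μg/mL, in triplicate. Vancomycin (32 to 4 μg/mL) served as positive control and amphotericin B (16 to 0.25 μg/mL) as negative control.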

[3] = system: Haemophilus influenzae; assay: Antibacterial activity against Haemophilus influenzae 10996 by CLSI method; method in brief: as §1
[4] = system: Mycobacterium tuberculosis; assay: Antibacterial activity against Mycobacterium tuberculosis H37Rv by CLSI method
Method in brief: (§2)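 Agar proportion method for slowly growing mycobacteria on Middlebrook 7H10 agar supplemented with 10% OADC and 0.5% glycerol.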

[5] = system: Enterococcus faecium; assay: Antibacterial activity against Enterococcus faecium 10701 by CLSI method; method in brief: as §1
[6] = system: Enterococcus faecalis; assay: Antibacterial activity against Enterococcus faecalis ATCC 29212 by CLSI method; method in brief: as §1
[7] = system: Staphylococcus aureus; assay: Antibacterial activity against Staphylococcus aureus ATCC 43300 by CLSI method
[8] = system: Streptococcus pyogenes; assay: Antibacterial activity against Streptococcus pyogenes 81293 by CLSI method
Method in brief: (§3)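 CLSI procedure on Mueller-Hinton agar, supplemented per CLSI conditions for S. pneumoniae, S. pyogenes and N. meningitidis.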

[9] = system: Klebsiella pneumoniae; assay: Antibacterial activity against Klebsiella pneumoniae ATCC 700603 by CLSI method
[10] = system: Staphylococcus aureus; assay: Antibacterial activity against Staphylococcus aureus 11497 by CLSI method; method in brief: as §1
[11] = system: Bacteroides fragilis; assay: Antibacterial activity against Bacteroides fragilis 61592 by CLSI method
[12] = system: Staphylococcus aureus; assay: Antibacterial activity against Staphylococcus aureus ATCC 6538P by CLSI method; method in brief: as §1
[13] = system: Neisseria meningitidis; assay: Antibacterial activity against Neisseria meningitidis 71327 by CLSI method; method in brief: as §3
[14] = system: Mycobacterium tuberculosis; assay: Antibacterial activity against Mycobacterium tuberculosis MDR-2 by CLSI method; method in brief: as §2
[15] = system: Staphylococcus aureus; assay: Antibacterial activity against methicillin-sensitive Staphylococcus aureus MB2865 by CLSI method
Method in brief: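 MSSA MB2865 tested with diluted inoculum mixed with medium (LB or BHI) plus compound dilution. Twofold serial dilutions from 160 to 0.31 μg/mL, in triplicate. Penicillin G (0.312 to 0.039 μg/mL) was the positive control and amphotericin B (16 to 0.25 μg/mL) the negative control.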

[16] = system: Escherichia coli; assay: Antibacterial activity against Escherichia coli ESS by CLSI method; method in brief: as §1
[17] = system: Escherichia coli; assay: Antibacterial activity against Escherichia coli MB2884 after 20 hrs by spectrophotometric method; conditions: MB2884, 20 h
[18] = system: Enterococcus faecalis; assay: Antibacterial activity against Enterococcus faecalis 10544 by CLSI method; method in brief: as §1
[19] = system: Corynebacterium urealyticum; assay: Antibacterial activity against Corynebacterium urealyticum 1492 by CLSI method
Method in brief: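 CLSI procedure on trypticasein soy agar with 5% sheep blood.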

[20] = system: Pseudomonas aeruginosa; assay: Antibacterial activity against Pseudomonas aeruginosa PAO1 after 20 hrs by spectrophotometric method; conditions: PAO1, 20 h
[21] = system: Micrococcus luteus; assay: Antibacterial activity against Micrococcus luteus ATCC 14452 by CLSI method; method in brief: as §1
[22] = system: Haemophilus influenzae; assay: Antibacterial activity against Haemophilus influenzae ATCC 49247 by CLSI method
[23] = system: Bacteroides fragilis; assay: Antibacterial activity against Bacteroides fragilis ATCC 25285 by CLSI method
[24] = system: Streptococcus pneumoniae; assay: Antibacterial activity against Streptococcus pneumoniae 64412 by CLSI method; method in brief: as §3
[25] = system: Acinetobacter baumannii; assay: Antibacterial activity against Acinetobacter baumannii MB5973 after 20 hrs by spectrophotometric method; conditions: MB5973, 20 h
[26] = system: Mycobacterium tuberculosis; assay: Antibacterial activity against Mycobacterium tuberculosis MDR-1 by CLSI method; method in brief: as §2
[27] = system: Clostridium perfringens; assay: Antibacterial activity against Clostridium perfringens 103281 by CLSI method
[28] = system: Staphylococcus aureus; assay: Antibacterial activity against Staphylococcus aureus ATCC 25923 by CLSI method; method in brief: as §1

Row | Structure (SMILES) | MIC [1] | MIC [2] | MIC [3] | MIC [4] | MIC [5] | MIC [6] | MIC [7] | MIC [8] | MIC [9] | MIC [10] | MIC [11] | MIC [12] | MIC [13] | MIC [14] | MIC [15] | MIC [16] | MIC [17] | MIC [18] | MIC [19] | MIC [20] | also measured
1 | COC[C@H]1[C@@H](O)[C@@H]2O[C@@]34/C(C)=C/[C@@H](C)[C@@H]([C@H](O)CO)OC(=O)[C@H](COC)[C@H]3C=C[C@@H]2[C@H]4[C@@H]1O | > 64 µg/mL | 20 to 40 µg/mL (≈ 42.7 to 85.4 µM) | > 64 µg/mL | > 32 µg/mL | > 64 µg/mL | > 64 µg/mL | > 64 µg/mL | > 128 µg/mL | > 80 µg/mL | > 64 µg/mL | > 128 µg/mL | 32 µg/mL (≈ 68.3 µM) | 64 µg/mL (≈ 137 µM) | > 32 µg/mL | 80 µg/mL (≈ 171 µM) | 128 µg/mL (≈ 273 µM) | > 80 µg/mL | 64 µg/mL (≈ 137 µM) | 16 µg/mL (≈ 34.1 µM) | > 80 µg/mL | MIC [21]: 16 µg/mL (≈ 34.1 µM); MIC [22]: > 64 µg/mL; MIC [23]: 128 µg/mL (≈ 273 µM); MIC [24]: > 128 µg/mL; MIC [25]: > 80 µg/mL; MIC [26]: > 32 µg/mL; MIC [27]: 16 µg/mL (≈ 34.1 µM); MIC [28]: 64 µg/mL (≈ 137 µM)
2 | COC[C@H]1C(=O)O[C@H]([C@H](O)CO)[C@H](C)/C=C(\C)[C@@]23O[C@H]4[C@H](O)[C@H](C)[C@@H](O)[C@@H]2[C@H]4C=C[C@H]13 | > 64 µg/mL | > 160 µg/mL | > 64 µg/mL | > 32 µg/mL | > 64 µg/mL | > 64 µg/mL | > 64 µg/mL | > 128 µg/mL | > 80 µg/mL | > 64 µg/mL | 128 µg/mL (≈ 292 µM) | > 128 µg/mL | 32 µg/mL (≈ 73 µM) | > 32 µg/mL | > 160 µg/mL | 64 µg/mL (≈ 146 µM) | > 80 µg/mL | > 64 µg/mL | 8 µg/mL (≈ 18.2 µM) | > 80 µg/mL | MIC [21]: 1 µg/mL (≈ 2.28 µM); MIC [22]: 32 µg/mL (≈ 73 µM); MIC [23]: 32 µg/mL (≈ 73 µM); MIC [24]: > 128 µg/mL; MIC [25]: > 80 µg/mL; MIC [26]: > 32 µg/mL; MIC [27]: 32 µg/mL (≈ 73 µM); MIC [28]: > 64 µg/mL

— ChEMBL document CHEMBL4052603, “Branimycins B and C, Antibiotics Produced by the Abyssal Actinobacterium Pseudonocardia carboxydivorans M-227” (2017)
